Common to all, as to assay type: functional, organism-based
Experiment [1] deals with Corynebacterium glutamicum. Put plainly: Effect (1 mM) on Corynebacterium glutamicum growth under stressing conditions; Expressed as absorbance (OD) at 570 nm; Control 0.87 nm. An outline of the steps:
(§1)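 Aerobic culture in a defined classic medium (M63, M9, SMM or LAS, chosen per species). Hyperosmotic stress was imposed with NaCl at 0.3–0.5 M final, set by each bacterium's salt tolerance. Each betaine analogue was added at 1 mM. Bacterial yield was read as absorbance at 570 nm and compared with a control culture without analogue.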

The subject of experiment [2] is Citrobacter freundii. In words: Effect (1 mM) on Citrobacter freundii growth under stressing conditions; Expressed as absorbance (OD) at 570 nm; Control 1.09 nm. An outline of the steps:
as §1

Experiment [3] concerns Klebsiella pneumoniae. Put plainly: Effect (1 mM) on Klebsiella pneumoniae growth under stressing conditions; Expressed as absorbance (OD) at 570 nm; Control 1.80 nm. An outline of the steps:
as §1

For experiment [4], the system named is Brevibacterium linens. In words: Effect (1 mM) on Brevibacterium linens growth under stressing conditions; Expressed as absorbance (OD) at 570 nm; Control 1.76 nm.
In experiment [5] the test system is Aeromonas hydrophila. Put plainly: Effect (1 mM) on Aeromonas hydrophila growth under stressing conditions; Expressed as absorbance (OD) at 570 nm; Control 1.65 nm. An outline of the steps: as §1
The test system of experiment [6] is Dickeya chrysanthemi. In words: Effect (1 mM) on Erwinia chrysanthemi growth under stressing conditions; Expressed as absorbance (OD) at 570 nm; Control 1.97 nm. An outline of the steps: as §1
Experiment [7] relates to Salmonella enterica. In words: Effect (1 mM) on Salmonella enterica growth under stressing conditions; Expressed as absorbance (OD) at 570 nm; Control 1.23 nm. The procedure, abridged: as §1
Experiment [8] relates to Enterobacter cloacae. Put plainly: Effect (1 mM) on Enterobacter cloacae growth under stressing conditions; Expressed as absorbance (OD) at 570 nm; Control 1.25 nm. The procedure, abridged: as §1
In experiment [9] the test system is Enterococcus faecalis. Put plainly: Effect (1 mM) on Enterococcus faecalis growth under stressing conditions; Expressed as absorbance (OD) at 570 nm; Control 1.16 nm. An outline of the steps: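 Enterococcus was grown aerobically in defined M9 medium made hyperosmotic with NaCl (0.3–0.5 M final, set by tolerance). Each betaine analogue was supplied at 1 mM. Yield was read as OD at 570 nm against an untreated control.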

In experiment [10] the test system is Serratia marcescens. Put plainly: Effect (1 mM) on Serratia marcescens growth under stressing conditions; Expressed as absorbance (OD) at 570 nm; Control 1.03 nm. The procedure, abridged:
as §1

For experiment [11], the system named is Sinorhizobium meliloti. Put plainly: Effect (1 mM) on Sinorhizobium meliloti growth under stressing conditions; Expressed as absorbance (OD) at 570 nm; Control 1.46 nm.
Experiment [12] concerns Escherichia coli. In words: Effect (1 mM) on Escherichia coli growth under stressing conditions; Expressed as absorbance (OD) at 570 nm; Control 1.24 nm. The procedure, abridged:
as §1

Experiment [13] deals with Acinetobacter baumannii. In words: Effect (1 mM) on Acinetobacter baumannii growth under stressing conditions; Expressed as absorbance (OD) at 570 nm; Control 1.14 nm. An outline of the steps:
as §1

The test system of experiment [14] is Bacillus subtilis. Put plainly: Effect (1 mM) on Bacillus subtilis growth under stressing conditions; Expressed as absorbance (OD) at 570 nm; Control 3.20 nm. The procedure, abridged:
as §1

Experiment [15] relates to Pseudomonas aeruginosa. Put plainly: Effect (1 mM) on Pseudomonas aeruginosa growth under stressing conditions; Expressed as absorbance (OD) at 570 nm; Control 1.24 nm.

SMILES strings stand for the structures.

On to `COc1cccc(C[N+](C)(C)CC(=O)O)c1`, for which the Absorbance in [1] came out at 0.63; in experiment [2], 1.23; in [3], 0.7; in [4] it was 1.45; in experiment [5] it was 1.05; in experiment [6] it was 0.25. Also, the Absorbance in [7] was determined as 1.11; in experiment [8], 1.11; in experiment [9], 1.12; in experiment [10], 0.48; in experiment [11], 1.7; in experiment [12] it was 0.18. Also, the Absorbance was found to be 1.16 in [13], 3.2 in [14] and 1.07 in experiment [15].
`C[N+](C)(CC(=O)O)Cc1ccccc1`: the Absorbance in [1] is 0.43; in experiment [2], 1.32; in experiment [3], 0.46; in experiment [4], 0.88; in experiment [5], 0.16; in experiment [6] it was 0.22. In addition, the Absorbance was 1.24 in experiment [7]; 1.05 in [8]; 1.24 in [9]; 0.21 in experiment [10]; 2.3 in experiment [11]; 0.12 in experiment [12]. For the same compound, the Absorbance in experiment [13] turned out to be 0.93; in experiment [14], 3.2; in [15], 0.06.
With `C[N+](C)(CC(=O)O)Cc1ccc([N+](=O)[O-])cc1`, the Absorbance in experiment [1] is 0.33; in experiment [2], 0.03; in [3] it was 0.23; in [4] it was 1.74; in experiment [5], 0.06; in [6], 0.06. The Absorbance in experiment [7] is 0.07; in [8] it was 0.24; in experiment [9], 1.23; in experiment [10] it was 0.07; in experiment [11], 1.85; in experiment [12], 0.09. Also, the Absorbance came out at 0.19 in experiment [13], 0.18 in experiment [14] and 0.16 in experiment [15].
Take `C[N+](C)(CC(=O)O)Cc1ccccc1[N+](=O)[O-]`: the Absorbance in [1] is 0.26; in experiment [2] it was 0.06; in [3], 0.4; in [4] it was 1.52; in experiment [5] it was 0.2; in [6] it was 0.11. Also, the Absorbance in experiment [7] came to 0.23; in [8], 0.46; in experiment [9] it was 1.3; in experiment [10] it was 0.09; in experiment [11], 1.9; in [12] it was 0.08. Also, the Absorbance in experiment [13] was 0.72; in [14], 3.06; in [15] it was 0.11.
